From ChEMBL document CHEMBL1145193, “Identification of substituted 6-amino-4-phenyltetrahydroquinoline derivatives: potent antagonists for the follicle-stimulating hormone receptor” (J Med Chem, 2005)

How the values were obtained:
[1] = biological target: T1, Follicle-stimulating hormone receptor (Homo sapiens, UniProt P23945); assay: In vitro inhibition of maximum response on CHO-K1 cells expressing human Follicle stimulating hormone receptor; assay type: functional, cell-based
T1 sequence (P23945 whole entry): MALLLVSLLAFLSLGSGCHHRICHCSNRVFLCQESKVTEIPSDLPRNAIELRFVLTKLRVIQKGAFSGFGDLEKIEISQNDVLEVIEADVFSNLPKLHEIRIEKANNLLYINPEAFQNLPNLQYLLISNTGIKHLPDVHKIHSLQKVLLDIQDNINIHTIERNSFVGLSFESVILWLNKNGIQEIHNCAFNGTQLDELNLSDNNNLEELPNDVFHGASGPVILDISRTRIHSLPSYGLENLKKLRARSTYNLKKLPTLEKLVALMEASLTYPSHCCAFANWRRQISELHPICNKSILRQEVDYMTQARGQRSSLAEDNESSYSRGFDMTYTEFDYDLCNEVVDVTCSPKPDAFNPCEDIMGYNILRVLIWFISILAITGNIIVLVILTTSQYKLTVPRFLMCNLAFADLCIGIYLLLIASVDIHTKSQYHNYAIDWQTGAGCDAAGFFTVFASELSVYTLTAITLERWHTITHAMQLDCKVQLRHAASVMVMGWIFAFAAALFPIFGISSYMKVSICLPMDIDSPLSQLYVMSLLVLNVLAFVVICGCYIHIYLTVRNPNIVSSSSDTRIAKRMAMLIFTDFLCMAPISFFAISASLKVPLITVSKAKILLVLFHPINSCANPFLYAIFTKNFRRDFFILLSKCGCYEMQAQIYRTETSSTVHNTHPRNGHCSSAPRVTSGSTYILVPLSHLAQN
Outline: (§1)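 Antagonist-mode assay in CHO cells expressing human FSH receptor with a luciferase reporter: cells are stimulated with FSH and test compound is added. IC50 values come from duplicate measurements and represent at least two independent experiments; the SD of pIC50 is typically below 0.2. Compounds are scored "n.a." (not active) where no antagonism is seen.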

[2] = biological target: T2, Follicle-stimulating hormone receptor (Homo sapiens) (UniProt P23945); assay: In vitro inhibition of maximum response on CHO-K1 cells expressing human Follicle stimulating hormone receptor at 1E-5M; assay type: functional, cell-based
T2 sequence (whole entry): T1 sequence (P23945 whole entry)

[3] = biological target: T1, Follicle-stimulating hormone receptor; assay: In vitro inhibition of maximum response on CHO-K1 cells expressing human Follicle stimulating hormone receptor; Not active; assay type: functional, cell-based; outline: as §1
[4] = biological target: T1, Follicle-stimulating hormone receptor; assay: Effective concentration for maximum response on CHO-K1 cells expressing human Follicle stimulating hormone receptor; assay type: functional, cell-based
[5] = biological target: T3, Follicle-stimulating hormone receptor (Rattus norvegicus, UniProt P20395); assay: In vitro inhibition against maximum response evoked by cAMP in rat GFSHR-17 granulosa cell line; assay type: functional
T3 sequence (P20395 whole entry): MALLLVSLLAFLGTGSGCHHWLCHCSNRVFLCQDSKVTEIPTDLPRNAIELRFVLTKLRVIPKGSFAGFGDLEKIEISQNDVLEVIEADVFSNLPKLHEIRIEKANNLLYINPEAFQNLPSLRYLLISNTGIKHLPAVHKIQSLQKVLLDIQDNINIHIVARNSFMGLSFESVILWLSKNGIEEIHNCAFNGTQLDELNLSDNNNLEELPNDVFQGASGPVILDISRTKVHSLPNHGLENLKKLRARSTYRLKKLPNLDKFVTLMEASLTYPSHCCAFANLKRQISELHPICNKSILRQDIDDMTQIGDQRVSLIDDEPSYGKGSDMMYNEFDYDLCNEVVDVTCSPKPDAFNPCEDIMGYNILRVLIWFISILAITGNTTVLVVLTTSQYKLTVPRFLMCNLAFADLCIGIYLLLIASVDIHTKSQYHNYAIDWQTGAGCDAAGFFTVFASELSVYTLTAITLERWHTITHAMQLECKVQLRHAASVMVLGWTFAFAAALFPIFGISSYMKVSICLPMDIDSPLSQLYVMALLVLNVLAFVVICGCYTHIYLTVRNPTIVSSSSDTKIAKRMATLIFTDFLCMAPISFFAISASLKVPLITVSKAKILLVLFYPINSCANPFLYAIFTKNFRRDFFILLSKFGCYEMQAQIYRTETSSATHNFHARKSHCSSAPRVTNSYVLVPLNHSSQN
Outline: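 Granulosa cell line GFSHR-17, stably expressing rat FSH receptor, incubated with FSH plus test compound; read-out is inhibition of FSH-induced cAMP production, reported as IC50.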

[6] = biological target: T1, Follicle-stimulating hormone receptor; assay: In vitro inhibition of maximum response evoked by cAMP on CHO-K1 cells expressing human Follicle stimulating hormone receptor; assay type: functional, cell-based
Outline: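 CHO cells stably expressing human FSH receptor, run in antagonist mode. The natural ligand FSH stimulates the receptor and the test compound is added. FSH-induced cAMP production is measured as the functional read-out in place of luciferase, and an IC50 is derived.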

Mus musculus = species: Mus musculus; assay: Inhibition of follicle growth (ovulation) in mouse at 10 uM concentration; assay type: functional
Outline: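 Ex vivo culture of immature mouse follicles in the presence of FSH, with or without test compound at 10 µM. Follicle growth is compared with FSH-only follicles, and ovulation is scored as % ovulated follicles.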

Row | SMILES | IC50 [1] | further results
1 | CC(=O)N1c2ccc(NC(=O)COC(C)(C)C)cc2C(C)(c2ccccc2)CC1(C)C (stereo not given) | 76 nM | –
2 | CC(=O)N1c2ccc(NS(=O)(=O)Cc3ccccc3)cc2C(C)(c2ccccc2)CC1(C)C (stereo not given) | 2800 nM | –
3 | COc1cc(NC(=O)c2ccc(-c3ccccc3)cc2)cc2c1N(C(C)=O)C(C)(C)CC2(C)c1ccccc1 (stereo not given) | 30 nM | –
4 | CC(=O)N1c2ccc(OCc3ccc(-c4ccccc4)cc3)cc2C(C)(c2ccccc2)CC1(C)C (stereo not given) | 166 nM | –
5 | CC(=O)N1c2ccc(C(=O)NCc3cccs3)cc2C(C)(c2ccccc2)CC1(C)C (stereo not given) | – | inhibition [2]: 25%
6 | CC(=O)N1c2ccc(CNc3ccc(-c4ccccc4)cc3)cc2C(C)(c2ccccc2)CC1(C)C (stereo not given) | – | IC50 [3]: Not Active
7 | CC(=O)N1c2ccc(NC(=O)c3ccc(-c4ccccc4)cc3)cc2C(C)(c2ccccc2)CC1(C)C (single isomer, unassigned; isomer I) | – | IC50 [3]: Not Active
8 | CC(=O)N1c2ccc(OCCc3ccccc3)cc2C(C)(c2ccccc2)CC1(C)C (stereo not given) | – | inhibition [2]: 80%
9 | CC(=O)N1c2ccc(NCc3ccc(C(C)(C)C)cc3)cc2C(C)(c2ccccc2)CC1(C)C (stereo not given) | 930 nM | –
10 | CC(=O)N1c2ccc(N)cc2C(C)(c2ccccc2)CC1(C)C (stereo not given) | – | EC50 [4]: 4400 nM
11 | COc1ccc(CCNC(=O)c2ccc3c(c2)C(C)(c2ccccc2)CC(C)(C)N3C(C)=O)cc1 (stereo not given) | 1880 nM | –
12 | CCCc1ccc(C(=O)Nc2ccc3c(c2)C(C)(c2ccccc2)CC(C)(C)N3C(C)=O)cc1 (stereo not given) | 5 nM | –
13 | CC(=O)N1c2ccc(NC(=O)c3ccc(-c4ccc(C(C)(C)C)cc4)cc3)cc2C(C)(c2ccccc2)CC1(C)C (stereo not given) | – | inhibition [2]: 74%
14 | CC(=O)N1c2ccc(NC(=O)c3ccc(C(F)(F)F)cc3)cc2C(C)(c2ccccc2)CC1(C)C (stereo not given) | 7 nM | –
15 | CC(=O)N1c2ccc(NC(=O)c3ccco3)cc2C(C)(c2ccccc2)CC1(C)C (stereo not given) | 27 nM | –
16 | CC(=O)N1c2ccc(NC(=O)c3ccc(Cl)cc3)cc2C(C)(c2ccccc2)CC1(C)C (stereo not given) | 31 nM | –
17 | CC(=O)N1c2ccc(C(=O)Nc3ccc(-c4ccccc4)cc3)cc2C(C)(c2ccccc2)CC1(C)C (stereo not given) | – | inhibition [2]: 44%
18 | CC(=O)N1c2ccc(NC(=O)Nc3ccccc3)cc2C(C)(c2ccccc2)CC1(C)C (stereo not given) | 580 nM | –

Continued, in another order:

Row | IC50 [1] | SMILES | further results
19 | 5 nM | CC(=O)N1c2cc(C)c(NC(=O)c3ccc(-c4ccccc4)cc3)cc2C(C)(c2ccccc2)CC1(C)C (stereo not given) | –
20 | 50 nM | CC(=O)N1c2ccc(NC(=O)c3ccc(-c4ccccc4)cc3)cc2C(C)(c2ccc(C)cc2)CC1(C)C (stereo not given) | –
21 | 170 nM | COc1ccccc1C1(C)CC(C)(C)N(C(C)=O)c2ccc(NC(=O)c3ccc(-c4ccccc4)cc3)cc21 (stereo not given) | –
22 | 240 nM | CC(=O)N1c2ccc(NC(=O)c3ccc(-c4ccccc4)cc3)cc2C(C)(c2ccc(O)cc2)CC1(C)C (stereo not given) | –
23 | 54 nM | CC(=O)N1c2ccc(OC(=O)c3ccc(-c4ccccc4)cc3)cc2C(C)(c2ccccc2)CC1(C)C (stereo not given) | –
24 | 9 nM | CC(=O)N1c2ccc(NC(=O)c3cccc(-c4ccccc4)c3)cc2C(C)(c2ccccc2)CC1(C)C (stereo not given) | –
25 | 4 nM | CC(=O)N1c2ccc(NC(=O)c3ccc(-c4ccccc4)cc3)cc2C(C)(c2ccccc2)CC1(C)C (single isomer, unassigned; isomer II) | –
26 | 28 nM | CC(=O)N1c2ccc(NC(=O)c3ccc(-c4ccccc4)cc3)cc2C(C)(c2ccccc2)CC1(C)C (stereo in doubt; 10) | IC50 [5]: 540 nM; IC50 [6]: 10 nM; Inhibition (Mus musculus): 78%
27 | 25 nM | CC(=O)N1c2ccc(NC(=O)c3ccccc3-c3ccccc3)cc2C(C)(c2ccccc2)CC1(C)C (stereo not given) | –
